pEC50: −log10 of the molar value.
What was measured:
Rattus norvegicus = test: Effect on glucose concentration in Sprague-Dawley rat urine at 1 mg/kg, iv; format: ADME, organism-based; design: dose 1 mg/kg, route intravenous; settings: in vivo
Method in brief: (§1)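 Fasted male rats or mice were anesthetized with i.p. ketamine:xylazine (.001 mL/g), and the bladder was cannulated via an abdominal incision. Drug was given intravenously. Urine was collected over 60 min in 10-min intervals and assayed for glucose concentration.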

Liver microsomes = test: Metabolic stability in Sprague-Dawley rat liver microsomes at 10 uM
Mus musculus = test: Effect on glucose concentration in Swiss Webster mouse urine at 0.3 mg/kg, iv; format: ADME, organism-based; design: dose 0.3 mg/kg, route intravenous; settings: in vivo; method in brief: as §1
[1] = molecular target: T1, Sodium/glucose cotransporter 2 (Homo sapiens, UniProt P31639); test: Inhibition of human SGLT2 expressed in Xenopus oocyte assessed as [14C]alpha-methyl glucopyranoside uptake
T1 sequence (P31639 whole entry): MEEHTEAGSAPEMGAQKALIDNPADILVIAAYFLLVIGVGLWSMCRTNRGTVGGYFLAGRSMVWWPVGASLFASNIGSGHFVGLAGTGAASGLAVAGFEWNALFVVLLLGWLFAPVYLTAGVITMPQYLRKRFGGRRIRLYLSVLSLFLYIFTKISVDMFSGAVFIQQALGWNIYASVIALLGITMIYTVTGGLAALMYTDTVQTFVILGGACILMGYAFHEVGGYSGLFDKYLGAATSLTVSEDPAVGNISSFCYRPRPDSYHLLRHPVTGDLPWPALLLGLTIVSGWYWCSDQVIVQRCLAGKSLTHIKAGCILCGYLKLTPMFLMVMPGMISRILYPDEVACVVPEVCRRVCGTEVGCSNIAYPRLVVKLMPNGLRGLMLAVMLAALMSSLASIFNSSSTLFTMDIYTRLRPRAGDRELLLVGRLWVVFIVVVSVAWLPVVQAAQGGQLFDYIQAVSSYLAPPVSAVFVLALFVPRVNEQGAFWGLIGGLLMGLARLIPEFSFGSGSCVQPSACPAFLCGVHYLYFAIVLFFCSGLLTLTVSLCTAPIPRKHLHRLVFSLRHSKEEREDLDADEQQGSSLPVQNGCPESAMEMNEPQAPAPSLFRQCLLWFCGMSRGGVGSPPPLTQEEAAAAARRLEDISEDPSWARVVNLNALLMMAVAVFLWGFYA

Homo sapiens = organism: Homo sapiens; test: Selectivity for human SGLT2 over human SGLT1 expressed in Xenopus oocyte

| urinary glucose (Rattus norvegicus) | Stability (Liver microsomes) | urinary glucose (Mus musculus) | pEC50 [1] | Selectivity ratio (Homo sapiens) | Structure (SMILES) |
| --- | --- | --- | --- | --- | --- |
| 230 mg/dL | Stable | 600 mg/dL | – | – | Cc1ccc(Cc2cccc([C@@H]3O[C@H](CO)[C@@H](O)[C@H](O)[C@H]3O)c2)cc1 |
| – | – | – | 7.30 | 4 | Cc1cc(O)c(C(=O)CCc2ccc3occc3c2)c(O[C@@H]2O[C@H](CO)[C@@H](O)[C@H](O)[C@H]2O)c1 |
